Measured values as given in ChEMBL document CHEMBL4513216, “Probing the Open Global Health Chemical Diversity Library for Multistage-Active Starting Points for Next-Generation Antimalarials” (ACS Infect Dis, 2020).

Test: Toxicity liver stage against HepG2, at 10uM
Type: cell-based
Set-up: test concentration 10 uM, cell line HepG2-A16-CD81EGFP
Details: human, HepG2-A16-CD81EGFP cells; read-out: INHIBITION
Method in brief: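 Uninfected HepG2-A16-CD81EGFP cells, 3 × 10^3 per well, 1536-well, plated on prespotted compound at 10 μM final, parasite-free screening media added to match infected plates; puromycin 10 μM positive, DMSO 0.5% negative; run in parallel with 48 h PbLuc assay at 37 °C, 5% CO2; viability by CellTiter-Glo luminescence, normalized to controls.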

SMILES | cytotoxicity at 10 µM [%]
COc1cccc(NC(=O)c2nc3ccccc3n(C)c2=O)c1 | 4.47
CC1(C)OCC(CNC(=O)c2cnn(-c3cccc(Cl)c3Cl)c2N)O1 (configuration not stated) | 1.93
CCOc1ncnc2c1CCN(C(=O)c1cnccn1)CC2 | -6.13
Cc1nc(CN2C(=O)C[C@@H]3[C@@H]2CCN3S(C)(=O)=O)cs1 | -131
COc1cc(CC(O)CC#N)c(OC)c2c1OCO2 (configuration not stated) | -6.32
CC1CCc2nc(O)c(C(=O)NCc3cccc(F)c3)cc2C1 (configuration not stated) | 3.43
COc1ccccc1NC(=O)c1[nH]nc(C(C)C)c1Br | 8.24
CSCCC(C)NC(=O)c1cccc(-c2n[nH]c(C)n2)c1 (configuration not stated) | 1.31
CN(C)c1cc(C(F)(F)F)nc(N2CCCC2c2ccccn2)n1 (configuration not stated) | 5.36
CCN(CC(=O)NC(C)C)C(=O)c1csc(Cc2ccccc2)n1 | -5.43
CN(Cc1nc2ccccc2[nH]1)C(=O)CN(C)c1ccc(Cl)cn1 | -2.66
NC(=O)C(NC1CCN(Cc2ccc(F)cc2)CC1)c1ccccc1 (configuration not stated) | -5.4
COc1ccccc1C(NC(=O)CN(C)C(C)C)c1noc(C)n1 (configuration not stated) | -3.21
Cc1cnn(CC(C)NCC(=O)Nc2ccc(Cl)cn2)c1 (configuration not stated) | 6.05
COc1ccc(CN2CCN(Cc3nccn3C)C(C)C2)cc1F (configuration not stated) | 2.42
O=C(c1ccc(NCc2cccc(F)c2)cc1)N1CCC(CO)CC1 | 6.21
CC(=O)c1cc(C(=O)N2CCN(C)Cc3ccccc32)n(C)c1 | 7.85
CN(C)C1CCCN(C(=O)NCCC(C)(C)C)C1 (configuration not stated) | -0.317
CCOCCNC1(c2ccc(Cl)cc2)CCOCC1 | -3.75
Cc1[nH]ccc1C(=O)NC1CCC(N2C(=O)CCC2=O)CC1 (configuration not stated) | -3.81
CCOC(=O)c1cnn(-c2cc(C)ccn2)c1N | 11.3
Cc1nsc(N2CCN(CC(=O)NCc3cccnc3)CC2)n1 | -4.52
NC(=O)CN1CCC(NC2CSCCc3ccccc32)CC1 (configuration not stated) | -3.21

SMILES | cytotoxicity at 10 µM [%]
CCc1ccc(C2COCCN2C(=O)NCc2cccc(C#N)c2)o1 (configuration not stated) | -0.838
Cc1ccc(NC(=O)NC(C)c2nc[nH]n2)cc1Cl (configuration not stated) | -2.06
O=C(CNc1cc2c(cc1Cl)OCCCO2)NCc1ccc(F)cc1 | 0.854
COc1ccc(CCNC(=O)Nc2cc(C)nn2C)cc1 | -2.87
O=C(CCc1ccccc1Br)NCC(=O)NCc1ccccc1 | 0.988
O=C(c1ccn(-c2cccc(F)c2)n1)N1CCN(CC2CC2)CC1 | -7.54
COc1ccc(CNC(=O)Nc2ccc(CN3CCOC3=O)cc2)cc1 | -1.44
CCCn1nc2c(cc1=O)CN(CC(=O)Nc1cc(C)no1)CC2 | -4.59
COCCCNC(=O)CN(C)Cc1ccc(F)cc1Cl | -7.33
CCCNC(=O)COc1ccc(-c2ccccc2)nc1 | 6.16
O=C(NCCc1cccs1)NC1CCN(c2ncccn2)CC1 | -141
Cc1nc(CNC(=O)NC2CCN(c3ncccn3)CC2)cs1 | -141
COCCn1ccc(NC(=O)Nc2ccc(C)cc2)n1 | 2.19
O=C(c1ccc(=O)[nH]n1)N1CCCC1CCc1ccccc1 (configuration not stated) | 8.89
CCOc1ccc(N2CCC(C(O)c3ccccc3)CC2)nn1 (configuration not stated) | -2.2
Cc1cc(C(=O)Nc2cccn(Cc3ccccc3)c2=O)no1 | -1.55
CC(=O)Nc1nc(C(=O)NCCOc2ccccc2F)cs1 | -6.19
CCc1nc(COc2ccc(N(C)C(C)=O)cc2)no1 | -0.408
COCCNC(=O)c1nn(-c2cccc(C(C)C)c2)cc1O | -2.35
CN(C)C(=O)CN1CCCc2c(F)cc(Br)cc21 | -0.682
O=C(CSc1nnc[nH]1)NCc1cccs1 | 0.284
COc1ccc(Br)cc1CCC(=O)N1CCC(O)CC1 | -1.96
CCc1cnc(CNC(=O)NC2CCN(C3CCCC3)CC2)s1 | -1.06

SMILES | cytotoxicity at 10 µM [%]
Cc1noc(C)c1CCc1nc(C2CCOC2)no1 (configuration not stated) | -4
CSCCC(NC(N)=O)C(=O)N1CCC(Cc2ccccc2)CC1 (configuration not stated) | 1.28
COc1cccc2c1CCN(C(=O)NCc1nnc3ccccn13)C2 | 0.67
CN(CCn1cccn1)S(=O)(=O)c1cccc(F)c1C#N | 3.41
CC(C)n1cnnc1CN(C)Cc1ccc(CO)o1 | 3.68
CN1CCCCC1Cc1nc2c(cc1C(N)=O)CCC2 (configuration not stated) | -9.55
CC(NS(C)(=O)=O)C(=O)N(C)Cc1csc(-c2cccs2)n1 (configuration not stated) | -0.525
O=C1CCC2(CCCN(C(=O)c3ncc[nH]3)C2)CN1CCc1c[nH]cn1 (configuration not stated) | -2.47
CC(C)=CCCC(C)CN1CCC(n2cc(C(C)(C)O)nn2)CC1 (configuration not stated) | -2.27
COc1cc(N[C@@H](Cc2ccccc2)C(N)=O)ncn1 | 10.1
Cc1ccc2ncccc2c1CN1CC[C@H](N(C)C)[C@H](CCC(=O)O)C1 | -148
O=C1CN(C(=O)c2cc(-c3ccco3)nc3c(Cl)cccc23)CCN1 | -5.2
O=C(C1CCCC1)N1CCN(Cc2ccncc2)[C@@H]2CS(=O)(=O)C[C@@H]21 | -1.79
Cc1ccc(S(=O)(=O)NCC2CNCCOC2)cc1Cl (configuration not stated) | 0.858
COc1ccccc1[C@@H]1CN(C(=O)Cc2csc(C)n2)C[C@H]1C(=O)O | -8.25
CCN1CCN(C[C@@H]2CN(c3ncc(Cl)cc3F)C[C@@H]2CO)CC1 | -7.06
Cc1cc(C2CCC2)nc(NCCC23CCCN2CCC3)n1 | 0.414
CCN(CCO)C(=O)C1CCC(=O)N(Cc2cccc(OC)c2)C1 (configuration not stated) | -9.49
CCc1cnc(NCC(c2cccnc2)N2CCOCC2)nc1 (configuration not stated) | 9.6
O=C(Nc1ccccc1OCCc1ccccn1)N1CCOCC1 | 3.18
CC(=O)N1CCCC(C(=O)NCc2noc(Cc3ccccc3)n2)C1 (configuration not stated) | 3.02
COc1ccccc1OCCCN1C(=O)CCNC1=O | -3.7
O=C(c1cnc(COc2ccccc2)nc1O)N1CCC(F)(F)CC1 | -3.11

SMILES | cytotoxicity at 10 µM [%]
COCC(c1ccccn1)N(C)C(=O)c1cc(-c2ccccc2O)n[nH]1 (configuration not stated) | -1.84
CCn1c(N)nc2cc(C(=O)NCCNc3ncccc3C)cnc21 | -5.98
CN(C)C(=O)CN1CCN(c2ncccn2)[C@@H]2CS(=O)(=O)C[C@@H]21 | -3.01
CNC(=O)C1CCN(c2ncc3c(n2)CCN3c2ccccc2)C1 (configuration not stated) | -10.1
CCOCCNc1nc(-c2ccncc2)nc2c1CCNCC2 | -136
CCO[C@H]1CN(C)C[C@@H]1NC(=O)c1c[nH]nc1C1CCCCC1 | -5.56
CCC1=NOC(CNCc2cnc(-c3ccccc3C)s2)C1 (configuration not stated) | -5.92
CCc1ccc2nc(C)cc(C(=O)NC3CCCCNC3=O)c2c1 (configuration not stated) | -8.48
CN(Cc1cnc(N)nc1)C(=O)C1CC(=O)N(Cc2ccncc2)C1 (configuration not stated) | 0
Nc1cccc(-c2cccc3ccnn23)n1 | -5.74
N#Cc1cccnc1N1CCCC(CO)(Cc2cccc(Cl)c2)C1 (configuration not stated) | 6.29
O=C1CCC2(CCN(Cc3cscn3)CC2)CN1CCCO | -5.26
CCCn1ccnc1CN1C[C@@H](NC(C)=O)[C@H](c2ccc(OC)cc2)C1 | 0.344
C[C@@H]1CN(Cc2ccc(C(F)(F)F)cc2F)CC[C@]1(C)O | 4.54
COc1ccc2c(C)c(C(=O)NC3CCOCC3)oc2c1 | 15.2
CN(Cc1nccn1C)c1ccc(-c2nccn2C)nn1 | -6.45
CC(C)c1cc(C(=O)N2CCN(c3ccncc3)CC2)n(C)n1 | -3.5
COc1cccc2c1OCC(CNC(=O)CN(C)C1CCCC1)C2 (configuration not stated) | -147
CNc1ncc(CN(C)C(=O)[C@@]23CNC[C@@H]2CN(C2CCCC2)C3)cn1 | 0.153
Cc1nccc(-c2ccccc2)c1C(=O)N1CCC2(CN(C)C(=O)O2)C1 (configuration not stated) | 4.77
COc1ccc2c(c1)OCC(Cc1ccc(N)cn1)C2 (configuration not stated) | -1.91
CN(C)C[C@@H]1CN(C2CCN(c3ccc(Cl)cc3)CC2)C[C@@H]1CO | -9.14
Cc1ccc([C@H]2CN(C(=O)CC3CCC3)C[C@@H]2N)o1 | 5.89

SMILES | cytotoxicity at 10 µM [%]
O=S1(=O)C[C@@H]2[C@H](C1)N(S(=O)(=O)N1CCCC1)CCN2Cc1ccccc1 | -2.59
c1csc(N2CCN(Cc3cc4n(n3)CCNC4)CC2)n1 | -3.59
O=C(COCc1ccccc1)N1CCC(OCc2cccnc2)CC1 | 4.41
O=C(c1ccsc1)N1CCC(Nc2cccnn2)CC1 | -7.58
Cc1ncsc1C(=O)NCCNC(=O)Cc1cccc(F)c1 | -0.0716
CCOc1cc(C)nc(N2CCN(C(=O)Cn3cc(C)cn3)CC2)n1 | -5.43
COc1cccc(COCC(=O)N2CCCN(CC(N)=O)CC2)c1 | -7.04
Cc1nc(C2CCCN2C(=O)CCn2cncn2)no1 (configuration not stated) | -17.8
Cc1cnn(CC2CN(CC(=O)N(C)Cc3ccsc3)CCO2)c1 (configuration not stated) | -10.6
CC(Cn1cccn1)NC(=O)NCc1ccc(C(N)=O)cc1 (configuration not stated) | -3.2
CCn1ccnc1CN1CCN(CC(O)c2cccc(F)c2)CC1 (configuration not stated) | 0.272
O=C(c1ccccc1-n1cccn1)N1CCC(Nc2cccnn2)CC1 | -15.9
CCOc1ncccc1C(=O)N1CCCC(c2nncn2C)C1 (configuration not stated) | -8.47
CN(Cc1ccsc1)C(=O)CN1CCCCC1Cn1cccn1 (configuration not stated) | -1.07
CN(C)[C@@H]1CCN(c2ncc(F)cn2)[C@H]1Cc1ccccc1 | -1.65
COCC1CN(Cc2ccc(C)o2)Cc2nnn(C)c21 (configuration not stated) | -4.53
O=C(NCC1CN(c2ncccn2)Cc2nccn2C1)c1cccnc1 (configuration not stated) | -143
O=C([C@@H]1CCO[C@@H]2CCN(CCc3ccccc3)C[C@@H]21)N1CCCC1 | -3.06
CNC(=O)C(C)(C)N1CCC[C@H]1C(=O)NCCN1CCCC1 | -2.3
N#Cc1cccc(CN2Cc3nccn3CC(COCC3CC3)C2)c1 (configuration not stated) | -127
